Screens from PubChem.
This is a sample that favours compounds with a hit; in the whole collection about 3.4% have one here.
Cdc25B block: human M-phase inducer phosphatase 2 inhibition; P30305; recombinant Cdc25B, OMFP fluorescence Ex485/Em525; inhibition, %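 (compounds tested at 10 µM final in the well)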; 0.1% of 65,000 active; in the data active = inhibition above about 50%
Hsp90 inh: displaces geldanamycin probe from tumor Hsp90; AID 429; inhibition, % at 30 µM; P07900; NCI-N417 lysate Hsp90, Cy3B-geldanamycin FP displacement; 0.35% of 64,000 active;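 active = inhibition above 50%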;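 also: 0% = tracer plus lysate wells and 100% = tracer alone without lysate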
JNK3 blocker: JNK3 (human) kinase inhibition | P53779 | inhibition, % at 8 µM | 0.61% of 60,000 active | purified JNK3 kinase activity, HTS; in the data active = inhibition above about 17%;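 also: 0% = DMSO and 100% = reference inhibitor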
SF1 activator: SF-1 (human) activation; Q13285; AID 522; 1.9% of 65,000 active; activation, % at 10 µM; CHO-K1 Gal4-SF-1 LBD luciferase reporter; % increase over DMSO SF-1-specific signal;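 active = activation above the mean activation of all tested compounds plus 3 SD, cut at about 50% in these data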
Target sequence (Q13285 whole entry, looked up, the tested form may be a part): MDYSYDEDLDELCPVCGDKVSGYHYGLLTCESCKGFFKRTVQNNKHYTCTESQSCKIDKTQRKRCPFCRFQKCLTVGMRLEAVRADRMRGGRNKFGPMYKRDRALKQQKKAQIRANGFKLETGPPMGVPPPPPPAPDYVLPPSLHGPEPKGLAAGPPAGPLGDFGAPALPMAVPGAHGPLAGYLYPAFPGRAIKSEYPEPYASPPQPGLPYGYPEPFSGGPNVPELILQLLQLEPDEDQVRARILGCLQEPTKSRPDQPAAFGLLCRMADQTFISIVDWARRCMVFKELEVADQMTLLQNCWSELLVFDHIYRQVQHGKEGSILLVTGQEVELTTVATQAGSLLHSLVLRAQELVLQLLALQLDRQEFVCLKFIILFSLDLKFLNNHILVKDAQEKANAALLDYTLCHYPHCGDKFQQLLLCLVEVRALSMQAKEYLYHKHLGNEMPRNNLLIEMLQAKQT
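material = CHO-K1 cells with Gal4–hSF-1 LBD chimera plus Gal4-driven luciferase | compound = 10 µM single point, 1% DMSO | incubation = 20 h compound exposure at 37 °C after 1 h cell settling | measured by = SteadyLite luciferase luminescence | evaluation = percent activation relative to DMSO median and mock-transfected background | control set = DMSO negative control and −SF1 background wells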
RORa activator: activators of human nuclear receptor RORA. CHO-K1 Gal4-RORA LBD luciferase reporter, luminescence; percent increase over mock-subtracted basal signal. activation, % at 10 µM. 1.5% of 65,000 active. AID 560;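 active = activation above the mean of all tested compounds plus 3 SD, cut at about 49% in these data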;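 also: 0% = DMSO-treated RORA cells and 100% = added signal equal to DMSO minus mock-transfected cells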
DUSP1 inh: human dual specificity phosphatase 1 inhibition; P28562; recombinant MKP-1, OMFP hydrolysis fluorescence; inhibition, %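 (compounds tested at a single concentration somewhere between 10 and 100 µM)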; 0.15% of 65,000 active; AID 374;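 active = inhibition above about 50%, limit read from the data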;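 also: 0% = DMSO max control wells and 100% = wells with enzyme stopped by NaOH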
The depositor's hits bear a star; x = no result given.

SMILES	Cdc25B block	Hsp90 inh	JNK3 blocker	SF1 activator	RORa activator	DUSP1 inh
N#CCCn1cc(/C=N/O)c(-c2ccc(-c3ccccc3)cc2)n1	-4.8	-2.7	-5.2	56.7*	34.5	12.1
O=C(Nc1cccc2ncccc12)c1cccnc1	-15.5	2.6	3.0	2.5	-1.6	0.8
CC1CCCC(C)N1C(=O)c1cc(-c2ccc(Cl)c(Cl)c2)on1 (configuration not stated)	-17.7	-1.9	2.7	26.3	76.0*	1.3
CCCCCn1c(C(C)NC(=O)CCC)nc2ccccc21 (configuration not stated)	-18.3	-1.1	4.2	12.4	-8.7	14.4
O=C(c1cccs1)N1CCC(c2ccccc2)C1 (configuration not stated)	-3.4	0.6	-3.0	29.9	48.8*	-4.5
CCCCCCCCCCCCCCCCOCC(COCC(F)(F)F)OP(=O)(O)OCO (configuration not stated)	x	-3.4	x	x	x	x
Cc1nn(C)cc1CNC(=O)c1cnn2c(C(F)F)cc(C3CC3)nc12	5.8	0.8	33.5*	2.2	-14.9	1.7
O=C(CCCc1cccs1)N1CCN(S(=O)(=O)c2ccccc2Br)CC1	-16.1	-4.8	3.1	4.8	-8.8	-1.2
CCN1C(=S)SC(=O)C1=C1C=C(C)OC(C)=C1	-7.0	x	x	19.4	12.9	8.8
C#CC(N)CCC(=O)O (configuration not stated)	x	-1.9	x	x	x	x
COc1ccc(C2CC(c3ccc(Cl)cc3)n3nc(N)nc3N2)cc1 (configuration not stated)	-5.5	0.2	-9.8	5.7	-3.2	28.0
COc1cc(CC(=O)Oc2ccc3c(c2)OCO3)cc(OC)c1OC	-2.3	2.4	4.2	-14.4	-22.7	-3.8
CCOc1ccc(N(CC(=O)Nc2ccc(OC)cc2)S(C)(=O)=O)cc1	0.1	6.3	-8.1	36.0	60.6*	-18.1
COc1ccc(-c2coc3cc(O)cc(O)c3c2=O)cc1	-0.6	-0.4	-6.0	97.2*	30.5	-1.9
Cn1c(SCc2nc(-c3ccc(Cl)cc3)no2)nnc1-c1ccco1	1.0	-3.4	-10.5	-2.7	-5.8	0.9
O=C(CN1C(=O)NC2(CCCCCC2)C1=O)c1ccc2c(c1)OCCO2	6.1	1.2	2.5	88.7*	24.8	25.2
O=C(O)CCC(=O)N1CCN(c2nc3ccccc3s2)CC1	1.2	0.5	-7.3	-9.1	5.5	20.8
COc1ccc(NC2=Nc3ccccc3CC2)cc1	-12.3	-0.5	6.7	57.6*	62.7*	-2.3
COc1cc(NCCCCCN2C(=O)c3ccccc3C2=O)c2ncccc2c1	x	2.4	x	x	x	x
Cc1ccc2nc3ccc(N4CCCC4)nn3c(=O)c2c1	-3.0	0.1	6.0	45.8	53.6*	-16.8
O=C1C(SCCO)=C(SCCO)C(=O)c2ccccc21	x	88.6*	x	x	x	x
COCC(=O)Nc1ccc(-c2cn3cccnc3n2)cc1	-26.7	-4.0	x	19.4	17.4	0.3
C=CCNc1nc2c(c(=O)[nH]c(=O)n2C)n1Cc1cccc(C)c1	3.0	0.4	-1.9	-5.9	29.3	10.3
CCN(CC)c1ccc(C(=O)Nc2cccc(F)c2)cc1	1.2	0.6	-4.6	54.3*	41.8	-1.3
Cc1ccc(CNC(=O)CCS(=O)(=O)c2cccc3nonc23)cc1	-14.8	x	x	-5.5	-3.5	9.2
SMILES	Cdc25B block	Hsp90 inh	JNK3 blocker	SF1 activator	RORa activator	DUSP1 inh
CCn1cc(Br)c(C(=O)Nc2cccc(SC)c2)n1	-6.5	4.2	0.9	50.3*	48.1	-4.8
CC1(C)CC(=O)C2=C(C1)Nc1ccccc1N=C2	1.1	19.8	-0.3	57.7*	41.7	-11.2
Cc1nc2ccc(NC(=O)c3ccc(Cl)s3)cc2s1	-1.5	-0.1	6.7	76.0*	80.5*	8.1
CCSc1ccccc1C(=O)N1CCN(c2ccccc2F)CC1	-2.9	-1.5	0.8	13.9	4.5	3.7
CC(C)Oc1cc(O)c2c(=O)c(-c3ccc(O)cc3)coc2c1	-0.3	-5.1	-0.5	58.3*	45.7	-4.0
CCc1nnc2c3cnn(-c4ccc(C)c(C)c4)c3ncn12	x	x	x	57.6*	56.9*	x
CC1(C)CC(=O)C(C=Nc2ccc(Cl)cn2)=C(O)C1	-5.3	-0.2	-7.8	-15.3	-17.8	-13.2
O=C(COc1cccc2cccnc12)Nc1nccs1	-10.7	-4.1	1.3	48.0	74.9*	3.0
COc1ccc(NC2CC(=O)N(c3cccc(C)c3)C2=O)cc1 (configuration not stated)	-8.3	-0.5	1.2	12.4	18.6	21.1
COc1ccc(Cl)cc1-c1nc(-c2ccncc2)no1	7.1	-10.5	x	14.5	18.2	11.1
COc1ccccc1CNC(=O)C1CCN(S(=O)(=O)c2c(C)noc2C)CC1	-1.9	0.1	x	-2.4	-19.4	17.4
Cc1cc(C)n(-c2ccc(C(=O)Nc3ccc4c(c3)OCCO4)cc2)n1	0.6	1.4	11.7	34.7	75.3*	-0.8
O=C1C(C=NCc2ccco2)=C(O)c2ccccc21	-0.2	-2.5	8.0	48.3	39.9	3.4
CCn1c(SCC(=O)Nc2ccc(NC(C)=O)cc2)nnc1C1CC1	15.0	-1.6	-13.0	-0.5	4.0	-9.2
Nc1ccc2ncccc2c1N	9.3	100.7*	-8.6	23.8	7.9	-18.6
CC(=O)Oc1cc2c(C(=O)NCCCN3CCOCC3)c(C)oc2c2ccccc12	31.8	93.8*	-3.5	-14.3	-4.7	33.2
O=C(c1cccs1)N1CCn2c1nc1ccccc12	3.0	-0.2	1.2	53.2*	36.8	-4.5
CN(C)C=Nc1nonc1-c1ncn[nH]1	-3.4	-1.4	1.8	-1.6	-17.3	-29.7
COc1ccc(-c2noc(Cc3cccs3)n2)cc1	3.6	-0.4	-7.7	42.0	56.9*	4.5
COc1ccc(OC)c(C(=O)c2ccc(C(=O)N3CCCCC3)cc2)c1	1.0	-4.4	2.4	-8.3	19.4	10.0
COc1ccccc1-n1cnc2cc(NCc3ccco3)ccc21	4.4	-9.3	1.0	55.7*	50.3*	26.0
Cc1cccc(OCCn2c(=O)n(C)c3ccccc32)c1	-7.6	0.1	3.5	81.3*	67.2*	2.4
CCOC(=O)c1c(C)[nH]c(C(=O)COC(=O)C2CC2C)c1C (configuration not stated)	-17.5	-2.7	0.5	53.5*	38.2	20.3
COCCNC(=O)CN(C(=O)CCC(=O)Nc1nccs1)c1ccccc1OC	-11.2	0.2	6.0	-28.2	20.0	17.9
CCOC(=O)N1CCN(C(=O)c2ccccc2-c2ccccc2)CC1	-14.7	-5.5	7.5	60.3*	17.4	4.1
CC(=O)c1c(C)[nH]c(C(=O)Nc2ccc3c(c2)OCCO3)c1C	6.2	-2.4	5.6	60.9*	8.9	-2.6
Cc1ccc(-n2nc(C)c(C3C(C#N)=C(N)OC4=C3C(=O)CC(C)(C)C4)c2Cl)cc1 (configuration not stated)	-13.6	-2.5	2.7	57.0*	30.0	9.4
